According to article PMC3812312 (Journal of medicinal chemistry, 2013):
Entries after “also recorded” stand apart in the source; their conditions may differ.

Columns and labels:
human ERβ LBD = human ERβ LBD (Homo sapiens, UniProt Q92731); assay: ERβ agonist luciferase reporter assay in HEK 293T cells; assay type: cell-based; settings: 10 μM; for ER subtype preference (ratio of ERα to ERβ agonist activity): agonist assay; for ERβ agonist activity: HEK-luciferase assay
human recombinant HDAC1 = human recombinant HDAC1 (Homo sapiens, UniProt Q13547); assay: HDAC activity assay; assay type: biochemical; settings: HDAC isoforms 1, 6 and 8 tested
human recombinant HDAC1, sequence (Q13547 whole entry, canonical isoform): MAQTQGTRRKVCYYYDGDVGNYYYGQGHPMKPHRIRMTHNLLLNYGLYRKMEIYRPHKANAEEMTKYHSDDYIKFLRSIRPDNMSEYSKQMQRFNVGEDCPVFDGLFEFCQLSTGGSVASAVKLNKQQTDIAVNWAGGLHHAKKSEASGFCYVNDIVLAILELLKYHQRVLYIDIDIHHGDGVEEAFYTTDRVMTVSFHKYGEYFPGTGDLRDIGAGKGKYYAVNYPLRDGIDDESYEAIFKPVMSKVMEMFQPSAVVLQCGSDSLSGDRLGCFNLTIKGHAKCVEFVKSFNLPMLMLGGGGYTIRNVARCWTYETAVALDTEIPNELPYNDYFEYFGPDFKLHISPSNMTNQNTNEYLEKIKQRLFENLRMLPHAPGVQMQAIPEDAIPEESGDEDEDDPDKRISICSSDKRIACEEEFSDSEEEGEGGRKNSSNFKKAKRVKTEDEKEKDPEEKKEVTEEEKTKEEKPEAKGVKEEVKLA

MCF-7 cells = assay: Cell viability assay; assay type: cell-based, human
MDA-MB-231 cells = assay: Cell viability assay; assay type: cell-based; settings: 72 hours after drug dosing; ERα−/β− breast cancer
How it was run: (§1)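 Cell lines: MCF-7 (gift) and MDA-MB-231, DU145 and Vero (ATCC), kept in EMEM with 10% FBS, with or without antibiotics, at 37 °C under 5% CO2. Cells exposed to test compound in duplicate for 72 h; viability read by MTS and MTT colorimetric assays per manufacturer's instructions. IC50 obtained by logit plot analysis.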

VERO cells = assay: Cell viability assay; assay type: cell-based; settings: VERO versus MCF-7
[1] = target: T1, human ERα ligand binding domain (Homo sapiens, UniProt P03372); assay: ERα agonist luciferase reporter assay in HEK 293T cells; assay type: cell-based; settings: 10 μM, charcoal stripped serum
T1 sequence (P03372 301-595): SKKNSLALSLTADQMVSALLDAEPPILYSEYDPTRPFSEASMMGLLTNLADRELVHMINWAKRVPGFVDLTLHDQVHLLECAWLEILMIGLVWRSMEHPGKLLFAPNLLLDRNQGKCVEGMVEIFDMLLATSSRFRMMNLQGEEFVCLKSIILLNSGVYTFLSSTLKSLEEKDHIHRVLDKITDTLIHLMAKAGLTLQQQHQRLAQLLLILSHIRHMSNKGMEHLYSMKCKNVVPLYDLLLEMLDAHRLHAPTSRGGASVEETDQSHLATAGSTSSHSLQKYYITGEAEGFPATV

DU145 cells = assay: Cell viability assay; assay type: cell-based; settings: 72 hours after drug dosing; metastatic prostate cancer
How it was run: as §1

human recombinant HDAC8 = target: T2, human recombinant HDAC8 (Homo sapiens, UniProt Q9BY41); assay: HDAC activity assay; assay type: biochemical; settings: maximum concentration tested 100 μM
T2 sequence (Q9BY41 1-377): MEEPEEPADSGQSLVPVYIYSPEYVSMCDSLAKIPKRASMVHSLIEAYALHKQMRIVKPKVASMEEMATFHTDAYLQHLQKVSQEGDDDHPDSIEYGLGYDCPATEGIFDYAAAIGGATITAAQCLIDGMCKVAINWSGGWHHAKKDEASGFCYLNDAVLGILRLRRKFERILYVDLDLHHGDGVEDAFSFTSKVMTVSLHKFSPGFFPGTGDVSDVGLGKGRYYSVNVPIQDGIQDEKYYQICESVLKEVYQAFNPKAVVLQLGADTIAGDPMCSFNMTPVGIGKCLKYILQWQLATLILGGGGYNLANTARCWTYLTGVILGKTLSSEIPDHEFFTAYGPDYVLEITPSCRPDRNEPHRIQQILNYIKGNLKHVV

human recombinant HDAC6 = assay: HDAC activity assay; assay type: biochemical; settings: HDAC6 vs HDAC1 and HDAC8
How it was run: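 Run under contract. Human recombinant HDAC1, HDAC6 or HDAC8 incubated with HDAC substrate, 5 μg BSA and serial dilutions of test compound (DMSO stocks; 1% DMSO final, top 100 μM) in duplicate, 37 °C, 30 min. Developer added for 15 min at room temperature; fluorescence ex 360/em 460 nm.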

human ERβ LBD, sequence (Q92731 263-530): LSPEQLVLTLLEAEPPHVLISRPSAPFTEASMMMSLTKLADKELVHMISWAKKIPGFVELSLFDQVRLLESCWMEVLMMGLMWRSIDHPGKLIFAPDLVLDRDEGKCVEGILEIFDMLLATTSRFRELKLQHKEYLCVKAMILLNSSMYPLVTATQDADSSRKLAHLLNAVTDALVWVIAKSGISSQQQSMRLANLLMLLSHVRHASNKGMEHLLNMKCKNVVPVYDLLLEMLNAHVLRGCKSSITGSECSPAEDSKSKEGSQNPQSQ

C[C@]12CC[C@@H]3c4ccc(O)cc4CC[C@H]3[C@@H]1CC[C@@]2(O)c1cn(CCCC(=O)NO)nn1 [1a, 4-(4-((8R,9S,13S,14S,17S)-3,17-dihydroxy-13-methyl-7,8,9,11,12,13,14,15,16,17-decahydro-6H-cyclopenta[a]phenanthren-17-yl)-1H-1,2,3-triazol-1-yl)-N-hydroxybutanamide]
ER subtype preference (ratio of ERα to ERβ agonist activity) (human ERβ LBD): too weak in vitro to have an obvious preference
HDAC inhibition activity, overall (isoform not given) (human recombinant HDAC1): most potent HDACi
antiproliferative activity IC50, MCF-7 (MCF-7 cells; 72 hours after drug dosing, ERα+/β+ breast cancer): comparable
antiproliferative activity IC50, MDA-MB-231 (MDA-MB-231 cells): comparable; also recorded: inhibit the growth of MDA-MB-231
in vitro therapeutic index (IVTI) (VERO cells): greater IVTI

C[C@]12CC[C@@H]3c4ccc(O)cc4CC[C@H]3[C@@H]1CC[C@@]2(O)c1cn(CCCCC(=O)NO)nn1 [1b, 5-(4-((8R,9S,13S,14S,17S)-3,17-dihydroxy-13-methyl-7,8,9,11,12,13,14,15,16,17-decahydro-6H-cyclopenta[a]phenanthren-17-yl)-1H-1,2,3-triazol-1-yl)-N-hydroxypentanamide]
ERα agonist activity (fold activation, relative to control no drug) [1]: most significant ERα agonist effect

C[C@]12CC[C@@H]3c4ccc(O)cc4CC[C@H]3[C@@H]1CC[C@@]2(O)c1cn(CCCCCC(=O)NO)nn1 [1c, 6-(4-((8R,9S,13S,14S,17S)-3,17-dihydroxy-13-methyl-7,8,9,11,12,13,14,15,16,17-decahydro-6H-cyclopenta[a]phenanthren-17-yl)-1H-1,2,3-triazol-1-yl)-N-hydroxyhexanamide]
ERβ agonist activity (human ERβ LBD): significant ERβ activation
ER subtype preference (ratio of ERα to ERβ agonist activity) (human ERβ LBD): preferentially bind ERβ
HDAC inhibition activity, overall (isoform not given) (human recombinant HDAC1): most potent HDACi; also recorded: nM HDACi potency
antiproliferative activity IC50, MDA-MB-231 (MDA-MB-231 cells): inhibit the growth of MDA-MB-231
antiproliferative activity IC50, DU145 (DU145 cells): evidence of DU145 cell growth inhibition

C[C@]12CC[C@@H]3c4ccc(O)cc4CC[C@H]3[C@@H]1CC[C@@]2(O)c1cn(CCCCCCC(=O)NO)nn1 [1d, 7-(4-((8R,9S,13S,14S,17S)-3,17-dihydroxy-13-methyl-7,8,9,11,12,13,14,15,16,17-decahydro-6H-cyclopenta[a]phenanthren-17-yl)-1H-1,2,3-triazol-1-yl)-N-hydroxyheptanamide]
ERα agonist activity (fold activation, relative to control no drug) [1]: most significant ERα agonist effect
ERβ agonist activity (human ERβ LBD): significant ERβ activation
ER subtype preference (ratio of ERα to ERβ agonist activity) (human ERβ LBD): preferentially bind ERβ
HDAC inhibition activity, overall (isoform not given) (human recombinant HDAC1): most potent HDACi; also recorded: nM HDACi potency
HDAC8 inhibition IC50 (human recombinant HDAC8): order of magnitude greater HDAC8 inhibition
antiproliferative activity IC50, MDA-MB-231 (MDA-MB-231 cells): inhibit the growth of MDA-MB-231
antiproliferative activity IC50, DU145 (DU145 cells): evidence of DU145 cell growth inhibition

C[C@]12CC[C@@H]3c4ccc(O)cc4CC[C@H]3[C@@H]1CC[C@@]2(O)c1cn(CCCCCCCC(=O)NO)nn1 [1e, 8-(4-((8R,9S,13S,14S,17S)-3,17-dihydroxy-13-methyl-7,8,9,11,12,13,14,15,16,17-decahydro-6H-cyclopenta[a]phenanthren-17-yl)-1H-1,2,3-triazol-1-yl)-N-hydroxyoctannamide]
ER subtype preference (ratio of ERα to ERβ agonist activity) (human ERβ LBD): too weak in vitro to have an obvious preference
HDAC inhibition activity, overall (isoform not given) (human recombinant HDAC1): poor HDAC inhibition profile

CC/C(=C(\c1ccccc1)c1ccc(OCCN(C)Cc2ccc(-c3cn(CCCCCC(=O)NO)nn3)cc2)cc1)c1ccccc1 [compound 2, Tamoxifen-Triazolylhydroxamic acid]
potency relative to SAHA against MCF-7 (fold less potent) (MCF-7 cells): about 1.7 fold
in vitro therapeutic index (IVTI) (VERO cells): greater IVTI

CC/C(=C(\c1ccccc1)c1ccc(OCCN(C)Cc2ccc(NC(=O)CCCCCCC(=O)NO)cc2)cc1)c1ccccc1 [compound 3, Tamoxifen-SAHA Conjugate]
HDAC isoform selectivity (human recombinant HDAC6): selective for HDAC6
potency relative to SAHA against MCF-7 (fold less potent) (MCF-7 cells): equipotent to SAHA
in vitro therapeutic index (IVTI) (VERO cells): greater IVTI
